Compound activity as filed in PubChem BioAssay.
SENP7 block = inhibitors of human SENP7 protease. AID 434973. Q9BQF6. recombinant SENP7, Z-RLRGG-aminoluciferin luminescence, 40 min. 330,000 compounds, 1.5% hits. inhibition, % at 5 µM;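 active means inhibition above about 50% at the single test dose, limit read from the data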;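 further: plate controls were DMSO with enzyme for no effect and no enzyme buffer wells for full effect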
SENP1 inh = blocks the human SENP1 SUMO protease catalytic domain; Q9P0U3; 360,000 compounds, 0.21% hits; inhibition, % at 10 µM; recombinant SENP1 catalytic domain, CyPet-SUMO1-YPet FRET cleavage; AID 624204;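 active means inhibition at least 30% at 10 µM, raw YFP signal under a set limit, fluorescence ratio 0.5 to 1.5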;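 further: 0% = enzyme with DMSO and 100% = no enzyme wells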
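Test system: hSENP1 catalytic domain, recombinant; Amount: 20 pM final SENP1 enzyme; Medium: Tris pH 8 buffer plus EDTA, NaCl, BME, BSA, NP40, catalase; Schedule: 50 min enzyme reaction, room temperature, light-protected; Technique: FRET fluorescence in CFP and YFP emission channels; Controls: no-enzyme wells low, DMSO-plus-enzyme wells high control.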
SENP6 inh = SENP6 protease inhibition | inhibition, % at 10 µM | 330,000 compounds, 1.8% hits | AID 2599 | Recombinant SENP6 catalytic domain, aminoluciferin luminescence;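 active means inhibition above about 50% at the single tested dose, limit read from the data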;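 further: plate controls were DMSO wells with enzyme for no effect and DMSO wells lacking enzyme for full effect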
SENP8 block-1 = SENP8 protease inhibition; Q96LD8; AID 2540; inhibition, % at 10 µM; 330,000 compounds, 1.2% hits; purified SENP8, Z-RLRGG-aminoluciferin cleavage, luminescence; in the data active means inhibition above about 50%
Target sequence (Q96LD8 whole entry, looked up): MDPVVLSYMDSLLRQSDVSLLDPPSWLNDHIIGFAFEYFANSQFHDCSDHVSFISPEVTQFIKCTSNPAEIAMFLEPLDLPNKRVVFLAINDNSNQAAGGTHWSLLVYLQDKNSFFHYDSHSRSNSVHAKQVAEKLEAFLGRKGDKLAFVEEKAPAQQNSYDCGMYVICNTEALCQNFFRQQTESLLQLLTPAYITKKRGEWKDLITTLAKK
SENP8 block-2 = SENP8 (human) protease inhibition | 360,000 compounds, 0.64% hits | AID 602440 | Q96LD8 | inhibition, % at 20 µM | recombinant SENP8, Nedd8 substrate fluorescence; in the data active means inhibition mostly above about 40%, no sharp cut-off; inactive means mostly below about 27%
SENP8 confirm = confirmation of human SENP8 protease inhibitors. 6,200 compounds, 40% hits. shares compounds with SENP7 block. AID 488912. inhibition, % at 12.5 µM. Recombinant SENP8, Z-RLRGG-aminoluciferin luminescence, 60 min;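 active means mean inhibition across replicates above about 50%, limit read from the data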
SENP6 conf = human SENP6 inhibition, confirmed; shares compounds with SENP7 block; recombinant SENP6, Z-RLRGG-aminoluciferin luminescence; inhibition, % at 12.5 µM; 6,200 compounds, 58% hits; AID 488915
SENP7 conf = human SENP7 inhibition, confirmed. shares compounds with SENP7 block. recombinant SENP7, Z-RLRGG-aminoluciferin luminescence, 40 min. inhibition, % at 12.5 µM. 6,200 compounds, 69% hits
Casp3 select = caspase-3 inhibition (SENP selectivity assay). shares compounds with SENP7 block. purified caspase-3, Z-DEVD-aminoluciferin luminescence, 60 min. inhibition, % at 12.5 µM. 6,200 compounds, 60% hits. AID 488918;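 active means mean inhibition above about 50%, limit read from the data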;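 further: plate controls were enzyme with DMSO for no effect and wells without caspase-3 for full effect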
Target sequence (P42574 28-227 limits assumed): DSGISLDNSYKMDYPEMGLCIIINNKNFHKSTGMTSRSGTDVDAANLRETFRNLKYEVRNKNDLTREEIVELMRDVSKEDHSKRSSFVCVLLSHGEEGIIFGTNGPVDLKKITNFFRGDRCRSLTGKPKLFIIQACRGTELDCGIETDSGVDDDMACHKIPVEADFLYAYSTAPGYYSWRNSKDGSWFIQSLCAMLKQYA
Luc interf = counter-screen for SENP inhibitors: luminescence interference; Pre-incubated SENP8/Z-RLRGG-aminoluciferin, luciferase luminescence interference; inhibition, % at 12.5 µM; 6,200 compounds, 39% hits; shares compounds with SENP7 block;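 active means mean inhibition above about 50% when retested at one dose, limit read from the data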;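 further: plate controls were DMSO wells with completed reaction for no effect and substrate without enzyme for full effect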
The depositor's hits bear a star; . = no result given. Most compounds without a hit are left out; they make up all but 2.5% or so of the library.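 How the source made its calls, unless noted: active means mean inhibition above about 50% in the one-dose retest (limit read from the data); inactive means the rest.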

SMILES	SENP7 block	SENP1 inh	SENP6 inh	SENP8 block-1	SENP8 block-2	SENP8 confirm	SENP6 conf	SENP7 conf	Casp3 select	Luc interf
CC(C)C(=O)Nc1ccc(Cl)cc1-c1nc2ccccc2[nH]c1=O	-4	-3	20	1	-26	.	.	.	.	.
CC(C)(C)c1ccc(/C=C2\SC(=O)N(CCNC(=O)c3cccc(S(=O)(=O)N4CCOCC4)c3)C2=O)cc1	90*	3	91*	82*	0	39	59*	74*	55*	3
CCOC(=O)c1ccc(NC(=O)/C=C/c2cccs2)cc1	79*	2	81*	62*	-56	53*	53*	84*	32	38
COc1ccccc1-c1nc(-c2ccc(Br)o2)no1	78*	1	83*	78*	0	5	59*	55*	42	65*
COc1ccc(Cl)cc1NC(=O)c1cnc2sccn2c1=O	-15	-1	-12	-8	-309	.	.	.	.	.
C[C@@H]1CN([C@@H](C)CO)C(=O)CCCn2cc(nn2)CO[C@H]1CN(C)S(=O)(=O)c1ccc(Cl)cc1	.	2	.	.	8	.	.	.	.	.
Oc1ccc(N=Nc2ccc3ccccc3c2)cc1	101*	2	98*	98*	30	99*	100*	102*	98*	94*
O=C(O)c1ccc(N=Nc2c(-c3ccccc3)[nH]oc2=O)cc1	39	2	33	59*	22	-8	-6	19	7	1
COCCNC(=O)C1(C)CCN(C(=O)c2cccnc2Oc2ccccc2)C1 (centres undefined)	.	3	.	.	26	.	.	.	.	.
Cc1ccc(Nc2nc3ccccc3s2)c(C)c1	79*	1	7	62*	17	77*	73*	91*	54*	67*
O=C(Nc1ccccc1)Nc1cccc(NC(=O)Nc2ccccc2)c1F	1	3	-12	-5	10	.	.	.	.	.
CC(=O)N=Cc1c(C)c(C#N)c(=O)n(C)c1O	14	-32	57*	10	-16	-23	-18	-6	-5	-4
COc1cccc(/C=C2\SC(=S)N(CCCC(=O)Nc3ccc(C(=O)O)cc3)C2=O)c1	81*	2	84*	84*	9	67*	76*	62*	58*	15
COc1ccc(/C=C2/SC(=O)NC2=O)cc1	62*	0	86*	71*	6	81*	76*	89*	74*	84*
O=C(COC(=O)COc1ccccc1)Nc1ncc([N+](=O)[O-])s1	76*	-11	91*	88*	13	90*	89*	99*	92*	90*
S=C(Nc1ccc(Cl)cc1)c1nc2ccccc2s1	57*	-1	18	1	31	9	7	0	5	2
CC(=O)c1cccc(NC(=O)C(=O)Nc2cccc3ccccc23)c1	35	0	2	-2	7	.	.	.	.	.
CC(C)(C)c1ccc(NC(=O)Cn2cnc3cc([N+](=O)[O-])ccc3c2=O)cc1	5	-36	11	6	-32	.	.	.	.	.
COC(=O)c1ccc(COC(=O)c2cccnc2Cl)cc1	46	-1	51*	37	6	50*	46	79*	66*	56*
COc1ccc(S(=O)(=O)N2CCC(C(=O)N[C@@H](C)C(=O)NCc3ccccn3)CC2)cc1	.	2	.	.	15	.	.	.	.	.
CCC(=O)Nc1ccc(-c2cc3ccccc3oc2=O)cc1	8	-7	6	0	-413	.	.	.	.	.
CN(c1ccc(OCC(=O)OCC(=O)Nc2ccc([N+](=O)[O-])cc2)cc1)S(=O)(=O)c1cccs1	.	0	.	.	14	.	.	.	.	.
